Results: ChEMBL document CHEMBL1134728, “Heterocyclic substituted anthralin derivatives as inhibitors of keratinocyte growth and inducers of differentiation” (Bioorg Med Chem Lett, 2001)

Assays:
[1] = Antiproliferative activity against growth of HaCaT cell was determined; type: functional, cell-based; details: Homo sapiens
[2] = Deoxyribose degradation measured as hydroxyl radical generation in HaCaT cell at 75 uM expressed as malondialdehyde released; type: functional, Homo sapiens
[3] = Compound was tested for the induction of HaCaT keratinocyte differentiation at 1 uM expressed as the amount of cross-linked protein in cornified envelope assay; type: functional, Homo sapiens
How it was run: (§1)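 Terminal differentiation of HaCaT keratinocytes measured as insoluble cross-linked protein envelopes, using a modified method; protein in envelope preparations quantified by Bradford. Value is the difference in cross-linked protein per mg protein between treated and vehicle-control cells; means ± SEM of three independent experiments; significance vs vehicle p < 0.05.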

[4] = Compound was tested for the induction of HaCaT keratinocyte differentiation at 10 uM expressed as the amount of cross-linked protein in cornified envelope assay; type: functional, Homo sapiens; how it was run: as §1
[5] = Compound was tested for the induction of HaCaT keratinocyte differentiation at 5 uM expressed as the amount of cross-linked protein in cornified envelope assay; type: functional, Homo sapiens; how it was run: as §1
[6] = Activity of LDH release in HaCaT cells after treatment with 2 uM concentration of the compound; type: functional, Homo sapiens
How it was run: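 LDH activity (mU) released into the HaCaT culture medium after compound treatment, taken as a marker of plasma membrane integrity and cytotoxicity; compared against vehicle controls; N=3.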

**Q.** Which results are given for O=C1c2c(O)cccc2C(C(=O)c2ccccc2)c2cccc(O)c21?
**A.** IC50 [1]: > 5 µM; DD [2]: 2.31 uM mM-1

**Q.** What does the source list for O=C1c2c(O)cccc2C(C(=O)c2ccsc2)c2cccc(O)c21?
**A.** Amount of cross-linked protein [3]: -0.6 (ug of cross-linked protein) (mg of protein)-1; Amount of cross-linked protein [4]: 3.4 (ug of cross-linked protein) (mg of protein)-1; Amount of cross-linked protein [5]: 0.6 (ug of cross-linked protein) (mg of protein)-1; IC50 [1]: > 5 µM; DD [2]: 0.82 uM mM-1

**Q.** For O=C1c2c(O)cccc2C(C(=O)/C=C/c2cccs2)c2cccc(O)c21, which “Amount of cross-linked protein” value [3] is on record?
**A.** 2 (ug of cross-linked protein) (mg of protein)-1

**Q.** And the “Amount of cross-linked protein” value [4]?
**A.** 5.6 (ug of cross-linked protein) (mg of protein)-1

**Q.** What about the LDH release [6] of the same compound?
**A.** 166 mU

**Q.** And the “Amount of cross-linked protein” value [5]?
**A.** 5 (ug of cross-linked protein) (mg of protein)-1

**Q.** What about the IC50 [1] of the same compound?
**A.** 4.2 µM

**Q.** What about the DD [2] of the same compound?
**A.** 1.13 uM mM-1

**Q.** With O=C1c2c(O)cccc2C(C(=O)c2ccc[nH]2)c2cccc(O)c21 as the compound, how does the “Amount of cross-linked protein” value [3] read?
**A.** 2.3 (ug of cross-linked protein) (mg of protein)-1

**Q.** What about the “Amount of cross-linked protein” value [4] of the same compound?
**A.** 6.5 (ug of cross-linked protein) (mg of protein)-1

**Q.** And the LDH release [6]?
**A.** 202 MU

**Q.** What about the “Amount of cross-linked protein” value [5] of the same compound?
**A.** 5.7 (ug of cross-linked protein) (mg of protein)-1

**Q.** And the IC50 [1]?
**A.** 0.6 µM

**Q.** And the DD [2]?
**A.** 1.77 uM mM-1

**Q.** For O=C1c2c(O)cccc2C(C(=O)c2cc3ccccc3[nH]2)c2cccc(O)c21, which “Amount of cross-linked protein” value [3] is on record?
**A.** 2 (ug of cross-linked protein) (mg of protein)-1

**Q.** And the “Amount of cross-linked protein” value [4]?
**A.** 5.7 (ug of cross-linked protein) (mg of protein)-1

**Q.** What about the LDH release [6] of the same compound?
**A.** 167 mU

**Q.** What about the “Amount of cross-linked protein” value [5] of the same compound?
**A.** 4.8 (ug of cross-linked protein) (mg of protein)-1

**Q.** What about the IC50 [1] of the same compound?
**A.** 0.7 µM

**Q.** And the DD [2]?
**A.** 0.17 uM mM-1

**Q.** Which “Amount of cross-linked protein” value [3] does the source give for O=C1c2c(O)cccc2C(C(=O)c2ccco2)c2cccc(O)c21 here?
**A.** 0.5 (ug of cross-linked protein) (mg of protein)-1

**Q.** And the “Amount of cross-linked protein” value [4]?
**A.** 5.8 (ug of cross-linked protein) (mg of protein)-1

**Q.** And the LDH release [6]?
**A.** 242 mU

**Q.** What about the “Amount of cross-linked protein” value [5] of the same compound?
**A.** 3.5 (ug of cross-linked protein) (mg of protein)-1

**Q.** What about the IC50 [1] of the same compound?
**A.** 1.2 µM

**Q.** And the DD [2]?
**A.** 0.41 uM mM-1

**Q.** Which “Amount of cross-linked protein” value [3] does the source give for O=C1c2c(O)cccc2C(C(=O)c2cccs2)c2cccc(O)c21 here?
**A.** -0.9 (ug of cross-linked protein) (mg of protein)-1

**Q.** And the “Amount of cross-linked protein” value [4]?
**A.** 3.7 (ug of cross-linked protein) (mg of protein)-1

**Q.** And the “Amount of cross-linked protein” value [5]?
**A.** 0.7 (ug of cross-linked protein) (mg of protein)-1

**Q.** What about the IC50 [1] of the same compound?
**A.** > 5 µM

**Q.** What about the DD [2] of the same compound?
**A.** 0.65 uM mM-1

**Q.** With O=C1c2c(O)cccc2C(C(=O)/C=C/c2ccco2)c2cccc(O)c21 as the compound, how does the “Amount of cross-linked protein” value [3] read?
**A.** -0.2 (ug of cross-linked protein) (mg of protein)-1

**Q.** What about the “Amount of cross-linked protein” value [4] of the same compound?
**A.** 1.9 (ug of cross-linked protein) (mg of protein)-1

**Q.** And the LDH release [6]?
**A.** 147 mU

**Q.** What about the “Amount of cross-linked protein” value [5] of the same compound?
**A.** 0.6 (ug of cross-linked protein) (mg of protein)-1

**Q.** And the IC50 [1]?
**A.** 1.5 µM

**Q.** What about the DD [2] of the same compound?
**A.** 1.69 uM mM-1

**Q.** For O=C1c2c(O)cccc2Cc2cccc(O)c21 [ANTHRALIN], which “Amount of cross-linked protein” value [3] is on record?
**A.** 3.7 (ug of cross-linked protein) (mg of protein)-1

**Q.** And the “Amount of cross-linked protein” value [4]?
**A.** 5.8 (ug of cross-linked protein) (mg of protein)-1

**Q.** And the LDH release [6]?
**A.** 294 mU

**Q.** What about the “Amount of cross-linked protein” value [5] of the same compound?
**A.** 4.9 (ug of cross-linked protein) (mg of protein)-1

**Q.** What about the IC50 [1] of the same compound?
**A.** 0.7 µM

**Q.** What about the DD [2] of the same compound?
**A.** 2.89 uM mM-1

**Q.** With O=C1c2cccc(O)c2C(=O)c2c(O)cccc21 [DANTHRON] as the compound, how does the “Amount of cross-linked protein” value [3] read?
**A.** 0.6 (ug of cross-linked protein) (mg of protein)-1

**Q.** And the “Amount of cross-linked protein” value [4]?
**A.** 0 (ug of cross-linked protein) (mg of protein)-1

**Q.** And the “Amount of cross-linked protein” value [5]?
**A.** -0.1 (ug of cross-linked protein) (mg of protein)-1
